Results on 15 compounds are retold here after ChEMBL document CHEMBL1138680, “Phenoxyphenyl pyridines as novel state-dependent, high-potency sodium channel inhibitors” (J Med Chem, 2004).

Experiment [1] is described as follows: Ratio between Kr to Ki. In kind it is functional.
Experiment [2] concerns the target Sodium channel protein type 2 subunit alpha (Rattus norvegicus) (UniProt P04775). The experiment can be described thus: Dissociation constant for binding to inactivated state of rat brain NaIIa (rNav1.2) -B2 cell line stably expressed in HEK293 Cells.
The target in experiment [3] is Sodium channel protein type 2 subunit alpha, Nav1.2 (Rattus norvegicus) (UniProt P04775). The experiment can be described thus: Dissociation constant for binding to resting state of rat brain NaIIa (rNav1.2) -B2 cell line stably expressed in HEK293 Cells.
The species entered for experiment [4] is Rattus norvegicus. The experiment can be described thus: Inhibition of native TTX-R sodium currents in acutely dissociated rat dorsal root ganglion (DRG). In kind it is functional. Summed up:
(§1)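 Acutely dissociated neurons from newborn Sprague Dawley rat pups were plated on poly-D-lysine and recorded for up to two weeks. The HEK-293 fractional-response protocol was used, but with a 1-s depolarizing prepulse and a 5-ms hyperpolarizing gap. Fractional responses were collected at three or more concentrations per drug. Ki came from a logistic fit of the partial concentration–inhibition curves.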

Experiment [5] is filed under the species Rattus norvegicus. Briefly: Inhibition of native TTX-S sodium currents in acutely dissociated rat dorsal root ganglion (DRG). In kind it is functional. Summed up:
as §1

For orientation: pKi means −log10 of the Ki, conventionally taken in molar units. Low readings indicate a large Ki, high ones a small Ki.

pKi: −log10 of the molar value.

`O=C(NCCN1CCCCC1)c1cncc(-c2ccc(Oc3ccc(F)cc3)cc2)c1`: the Ratio in experiment [1] turned out to be 68. In experiment [2], this compound gave a pKi of 6.82. This compound also came in with a kR in experiment [3] of 10.5 µM.
As for `Nc1nnc(-c2cccc(Cl)c2Cl)c(N)n1` [LAMOTRIGINE], the Inhibition activity in the experiment filed under Rattus norvegicus [4] came out at 103 µM; in the experiment listed under Rattus norvegicus [5] it was 38.4 µM.
In the case of `O=C(NCCN1CCCCC1)c1cccc(-c2ccc(Oc3ccc(F)cc3)cc2)n1`, the Inhibition activity in the experiment filed under Rattus norvegicus [4] stood at 0.06 µM. In experiment [1], the Ratio was 154. Also, the pKi in experiment [2] was 7.70. Also, the kR in experiment [3] turned out to be 4.3 µM.
As for `NC(=O)N/N=C/c1ccc(Oc2ccc(F)cc2)cc1`, the results for the Inhibition activity in the experiment listed under Rattus norvegicus [4] and in the experiment filed under Rattus norvegicus [5] were 0.26 µM and 0.25 µM, respectively. For the same compound, the Ratio in experiment [1] stood at 100. This compound gave a pKi in experiment [2] of 6.46. Also, the kR in experiment [3] stood at 34 µM.
In the case of `NC(=O)c1cccnc1-c1ccc(Oc2ccc(F)cc2)cc1`, the Ratio in experiment [1] came out at 5. Moreover, the pKi in experiment [2] was 4.87. The kR in experiment [3] was found to be 63.7 µM.
With `NC(=O)c1ccnc(-c2ccc(Oc3ccc(F)cc3)cc2)c1`, the pKi in experiment [2] was 5.58.
On to `COc1cc(C(N)=O)nc(-c2ccc(Oc3ccc(F)cc3)cc2)c1`, for which, in experiment [1], the Ratio is 24. The pKi in experiment [2] is 6.44. The kR in experiment [3] stood at 87.7 µM.
Consider `COc1cc(C(=O)NCCN(C)C)nc(-c2ccc(Oc3ccc(F)cc3)cc2)c1`, for which the results for the Inhibition activity in the experiment listed under Rattus norvegicus [4] and in the experiment filed under Rattus norvegicus [5] were 1.56 µM and 0.18 µM, respectively. In experiment [1], the Ratio is 90. The compound also gave a negative logarithm of the Ki (pKi) in experiment [2] of 6.60. In experiment [3], the kR stood at 23 µM.
The like results for `NC(=O)c1cccc(-c2ccc(Oc3ccc(F)cc3)cc2)n1` were, in that order, 0.27 µM, 0.1 µM, 252, 7.05 and 24.2 µM.
The like results for `NC(=O)c1cc(N2CCOCC2)cc(-c2ccc(Oc3ccc(F)cc3)cc2)n1` were, in that order, 0.1 µM, 0.06 µM, 94, 6.92 and 11.6 µM.
For the compound `Cc1cc(N(C)C)cc(-c2ccc(Oc3ccc(F)cc3)cc2)n1`, the Inhibition activity came to 0.34 µM in the experiment filed under Rattus norvegicus [4] and 0.53 µM in the experiment listed under Rattus norvegicus [5]. Moreover, the Ratio in experiment [1] was 122. In addition, the pKi in experiment [2] is 6.41. The same compound had a kR in experiment [3] of 47.1 µM.
With `NC(=O)N1c2ccccc2C=Cc2ccccc21` [CARBAMAZEPINE], the Inhibition activity in the experiment listed under Rattus norvegicus [4] was 111 µM; in the experiment filed under Rattus norvegicus [5], 28 µM.
For the compound `Cc1cc(OCCN2CCCCC2)cc(-c2ccc(Oc3ccc(F)cc3)cc2)n1`, the Inhibition activity was found to be 0.08 µM in the experiment listed under Rattus norvegicus [4] and 0.14 µM in the experiment filed under Rattus norvegicus [5]. Moreover, the Ratio in experiment [1] was determined as 362. Moreover, the pKi in experiment [2] is 6.77. Further, the kR in experiment [3] stood at 63.4 µM.
With `NC(=O)c1ccc(-c2ccc(Oc3ccc(F)cc3)cc2)nc1`, the pKi in experiment [2] is 5.43.
With `O=C(NCCN1CCCCC1)c1ccc(-c2ccc(Oc3ccc(F)cc3)cc2)nc1`, the Inhibition activity in the experiment filed under Rattus norvegicus [4] came out at 1.56 µM; in the experiment listed under Rattus norvegicus [5], 1 µM. In experiment [1], the Ratio amounted to 180. Also, the pKi in experiment [2] was 6.23. In experiment [3], this compound returned a kR of 107 µM.
